ChEMBL document CHEMBL3860085, “Synthesis and evaluation of dihydropyrimidinone-derived selenoesters as multi-targeted directed compounds against Alzheimer's disease” (Bioorg Med Chem, 2016)

Legend:
[1] = Antioxidant activity assessed as inhibition of Fe2+-induced thiobarbituric acid reactive substance formation in phospholipids extracted from egg yolk by measuring malondialdehyde levels per mg of triglycerides at 100 uM after 1 hr by UV-Vis spectrophotometric method (reference value: 8.17 +/- 0.32 nmol); assay type: functional
Procedure, shortened: (§1)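 Egg-yolk phospholipids (isopropanol/water extract, pellet resuspended; 1 mg/mL triglycerides) incubated with or without fresh FeSO4 100 μM plus compound in 0.05 M potassium phosphate pH 7.5, 37°C 1 h. Acetic acid (pH 3.4) and 0.6% TBA added, 97°C 1 h, n-butanol extraction, A532 against MDA standard. Reported as nmol MDA/mg triglycerides. Mean ± SEM, n=3 in duplicate.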

[2] = Metal chelating activity assessed as compound-Fe2+ complex formation after 10 mins by UV-Vis spectrophotometer; assay type: physicochemical
Procedure, shortened: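 Fe2+ chelation by modified Minotti–Aust method. Compounds 5–100 μM with Fe2+ 120 μM (final), 37°C 10 min, then 1,10-phenanthroline (0.25% w/v) added and A510 read. Methanol serves as control, BHT as reference chelator. % chelation = (A control − A sample)/A control × 100; EC50 derived. Mean ± SEM, n=3 in duplicate.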

Acetylcholinesterase = Acetylcholinesterase (Electrophorus electricus, UniProt O42275); experiment: Inhibition of electric eel AChE using acetylthiocholine iodide as substrate preincubated for 15 mins followed by substrate addition measured every 15 secs for 5 to 10 mins by Ellman's method
[3] = Antioxidant activity assessed as inhibition of Fe2+-induced thiobarbituric acid reactive substance formation in phospholipids extracted from egg yolk after 1 hr by UV-Vis spectrophotometric method; assay type: functional; procedure, shortened: as §1

Acetylcholinesterase, sequence (O42275 whole entry): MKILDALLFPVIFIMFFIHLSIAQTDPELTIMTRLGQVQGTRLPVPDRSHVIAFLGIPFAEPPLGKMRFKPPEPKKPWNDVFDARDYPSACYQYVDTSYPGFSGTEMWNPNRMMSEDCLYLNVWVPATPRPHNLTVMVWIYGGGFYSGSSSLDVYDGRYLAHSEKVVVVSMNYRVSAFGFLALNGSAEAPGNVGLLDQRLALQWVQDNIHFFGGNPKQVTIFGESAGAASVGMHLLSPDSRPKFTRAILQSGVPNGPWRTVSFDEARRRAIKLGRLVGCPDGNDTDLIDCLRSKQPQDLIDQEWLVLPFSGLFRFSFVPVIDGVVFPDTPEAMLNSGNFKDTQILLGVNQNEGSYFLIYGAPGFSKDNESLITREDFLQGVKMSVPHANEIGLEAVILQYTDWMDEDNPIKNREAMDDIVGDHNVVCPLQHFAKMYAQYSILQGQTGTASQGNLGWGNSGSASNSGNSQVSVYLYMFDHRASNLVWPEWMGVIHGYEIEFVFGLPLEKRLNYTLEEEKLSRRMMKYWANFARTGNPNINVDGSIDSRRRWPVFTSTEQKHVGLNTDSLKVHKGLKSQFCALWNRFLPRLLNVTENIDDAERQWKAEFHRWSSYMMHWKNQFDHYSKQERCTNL

CCOC(=O)C1=C(C[Se]C(=O)c2ccc(C)cc2)NC(=O)NC1c1cccc2ccccc12 (stereo not given)
MDA level [1]: 1.96 nmol | EC50 [2]: 35.5 µM

CCOC(=O)C1=C(C[Se]C(=O)c2cccc(C(=O)[Se]CC3=C(C(=O)OCC)C(c4ccccc4)NC(=O)N3)c2)NC(=O)NC1c1ccccc1 (stereo not given)
MDA level [1]: 3.99 nmol | IC50 (Acetylcholinesterase): 10.6 µM | EC50 [2]: 29.9 µM

Cc1ccc(C(=O)[Se]Cc2ccccc2)cc1
MDA level [1]: 1.23 nmol | IC50 (Acetylcholinesterase): 12.9 µM | EC50 [2]: 22.4 µM

CCOC(=O)C1=C(C[Se]C(=O)c2ccc(C)cc2)NC(=O)NC1c1ccc(N(C)C)cc1 (stereo not given)
MDA level [1]: 3.96 nmol | EC50 [2]: 29.6 µM

CCOC(=O)C1=C(C[Se]C(=O)c2ccc(C)cc2)NC(=O)NC1c1ccc(C)cc1 (stereo not given)
MDA level [1]: 0.87 nmol | Activity [3]: Dose-dependent effect | EC50 [2]: 21.2 µM

Cc1cc(C(C)(C)C)c(O)c(C(C)(C)C)c1 [BUTYLATED HYDROXYTOLUENE]
EC50 [2]: 23.3 µM

CCOC(=O)C1=C(C[Se]C(=O)c2ccc(C)cc2)NC(=O)NC1c1ccccc1 (stereo not given)
MDA level [1]: 0.46 nmol | IC50 (Acetylcholinesterase): 7.21 µM | Activity [3]: Dose-dependent effect | EC50 [2]: 10.5 µM

CCOC(=O)C1=C(C[Se]C(=O)c2ccc(C)cc2)N(C)C(=O)NC1c1cccc([N+](=O)[O-])c1 (stereo not given)
MDA level [1]: 2.29 nmol | EC50 [2]: 32.8 µM

CCOC(=O)C1=C(C[Se]C(=O)c2ccc(C)cc2)NC(=O)NC1c1ccc(O)c(OC)c1 (stereo not given)
MDA level [1]: 0.68 nmol | IC50 (Acetylcholinesterase): 13.6 µM | Activity [3]: Dose-dependent effect | EC50 [2]: 8.1 µM

CCOC(=O)C1=C(CSC(=O)c2ccc(C)cc2)NC(=O)NC1c1ccccc1 (stereo not given)
MDA level [1]: 3.14 nmol | IC50 (Acetylcholinesterase): 11.7 µM | EC50 [2]: 20.2 µM

c1ccc([Se][Se]c2ccccc2)cc1
MDA level [1]: 2.41 nmol

CCOC(=O)C1=C(C[Se]C(C)=O)NC(=O)NC1c1ccccc1 (stereo not given)
MDA level [1]: 5.1 nmol | IC50 (Acetylcholinesterase): 14.2 µM | EC50 [2]: 41.2 µM

CCOC(=O)C1=C(C)NC(=O)NC1c1ccccc1 (stereo not given)
MDA level [1]: 3.03 nmol | IC50 (Acetylcholinesterase): 9.23 µM | EC50 [2]: 15.8 µM

O=c1c2ccccc2[se]n1-c1ccccc1
MDA level [1]: 3.22 nmol

CCOC(=O)C1=C(C[Se]C(=O)c2ccc(C)cc2)NC(=O)NC1c1cccc([N+](=O)[O-])c1 (stereo not given)
MDA level [1]: 1.51 nmol | EC50 [2]: 24.5 µM

CCOC(=O)C1=C(C[Se]C(=O)c2ccc(C)cc2)NC(=O)NC1c1ccc(OC)cc1 (stereo not given)
MDA level [1]: 0.77 nmol | Activity [3]: Dose-dependent effect | EC50 [2]: 22.4 µM
